# Only some compounds are listed: those with a hit (about 4.1% of all), similar ones and a draw of the others.
# MEKK2wt PB1 HTS = modulators of MEK5 binding to wildtype MEKK2, primary screen, biochemical, multiplex bead flow cytometry, Alexa488-MEK5; Mitogen-activated protein kinase kinase kinase 2 (Homo sapiens), Q9Y2U5; Alexa488-MEK5 binding to MEKK2 WT; actives lie on both sides; binding response (% of control), % at 10 µM; 1.1% of 290,000 active; in the data active means binding response below about 67% or above about 130%; inconclusive means no clear call, values can overlap the other calls; inactive means in between
# MEKK2mut PB1 HTS = MEK5 binding signal on mutant MEKK2 PB1, primary screen, biochemical, multiplex bead flow cytometry, Alexa488-MEK5. Alexa488-MEK5 binding to MEKK2 mutant. percent response, % at 10 µM. 0.35% of 290,000 active; in the data active means percent response above about 24%, passing the limit was not always enough
# T cruzi repl = inhibitors of intracellular T. cruzi growth, primary screen, luminescence, NIH3T3 host cells; T. cruzi beta-gal in NIH3T3, 90 h; inhibition, % (concentration not given with the values); 1.4% of 300,000 active;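 active means mean inhibition across valid replicates above about 55%, limit read from the data; inconclusive means mean below that limit but half or more replicates reach it; inactive means mean below it, under half of replicates reach it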;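 further: signal also drops with host cell toxicity which is not excluded here; 0% = plate median of DMSO wells and 100% = zero luminescence signal; higher percent means less beta-gal luminescence so fewer parasites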
#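 Assay system: NIH/3T3 fibroblasts plus reporter T. cruzi. Amount: NIH/3T3 cells, 5,000 per well. Buffer or medium: DMEM, 2% fetal bovine serum. Doses: compound pinned at 50 nL/well, DMSO. Schedule: ≥90 h infection period, 3 h prior cell attachment. Signal: luminescent β-galactosidase signal after 60 min lysis. Read-out: parasite load inhibition, %.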
# FID counter = compounds displacing fluorescent DNA intercalator, primary screen, artefact control for HCV NS3 helicase inhibitor project, biochemical, FID fluorescence; DNA fluorescent intercalator displacement; inhibition, % at 7.9 µM; 0.17% of 290,000 active; AID 1845, 2009; in the data active means inhibition above about 37%;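 further: 0% = vehicle and 100% = reference compound; higher means more ethidium bromide displaced from hairpin DNA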
# MEKK3 PB1 HTS = modulators of MEKK3-MEK5 PB1 binding, primary screen, biochemical, wildtype MEKK3, multiplex bead flow cytometry, Alexa488-MEK5; AID 1529, 2009; binding response (% of control), % at 10 µM; bead-based flow cytometry, Alexa488-MEK5 binding to MEKK3; actives lie on both sides; 0 = blocked by unlabeled MEK5, 100 = vehicle; 1.4% of 290,000 active; Mitogen-activated protein kinase kinase kinase 3 (Homo sapiens), Q99759;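 active means binding response more than 3 SD above or below the average of its plate-row segment, actives on both sides; inconclusive means wells at one plate position flagged as instrument error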;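 further: Alexa488 bead fluorescence after subtracting the streptavidin-only scavenger bead signal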
# Target sequence (Q99759 whole entry, looked up): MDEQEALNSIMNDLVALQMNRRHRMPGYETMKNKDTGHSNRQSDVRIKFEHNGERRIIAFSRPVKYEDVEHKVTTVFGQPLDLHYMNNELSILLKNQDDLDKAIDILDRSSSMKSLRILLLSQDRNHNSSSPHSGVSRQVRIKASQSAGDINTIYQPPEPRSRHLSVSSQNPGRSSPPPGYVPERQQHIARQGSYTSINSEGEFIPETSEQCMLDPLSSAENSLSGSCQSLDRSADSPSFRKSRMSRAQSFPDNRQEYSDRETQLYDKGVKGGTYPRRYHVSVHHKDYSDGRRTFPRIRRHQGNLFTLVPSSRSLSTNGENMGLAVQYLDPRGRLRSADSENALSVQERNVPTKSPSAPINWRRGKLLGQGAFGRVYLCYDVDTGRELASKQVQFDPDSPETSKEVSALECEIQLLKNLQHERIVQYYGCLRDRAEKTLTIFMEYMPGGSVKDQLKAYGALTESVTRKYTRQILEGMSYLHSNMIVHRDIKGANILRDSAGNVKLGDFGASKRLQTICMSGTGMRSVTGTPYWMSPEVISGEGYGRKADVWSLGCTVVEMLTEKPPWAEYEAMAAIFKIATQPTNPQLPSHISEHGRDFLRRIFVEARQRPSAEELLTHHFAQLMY
# HCV NS3 hel inh = inhibitors of HCV NS3 helicase, primary screen, biochemical, Cy5 molecular beacon fluorescence; Hepatitis C virus NS3 helicase; 0.56% of 290,000 active; AID 1800, 2009; inhibition, % at 10.9 µM; NS3 helicase DNA unwinding;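 active means inhibition above the mean of all tested compounds plus 3 SD, set per campaign, cut at about 35% in these data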;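 further: 0% = DMSO wells and 100% = thioflavine S control wells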
#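 Material: hepatitis C virus NS3 helicase domain fragment enzyme; measured by: Cy5 fluorescence, 0 and 60 min reads; control set: DMSO and thioflavine S; incubation: 60 min unwinding reaction at 25 °C after ATP addition; read-out basis: % inhibition from 60/0 min fluorescence ratio, DMSO 0%, thioflavine S 100%; repeats: singlicate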
# MEKK2wt confirm = modulators of MEK5 binding to wildtype MEKK2, confirmation, biochemical, single concentration, multiplex bead flow cytometry. shares compounds with MEKK3 PB1 HTS. Alexa488-MEK5 binding to MEKK2 WT; actives lie on both sides. binding response (% of control), % at 10 µM. 2.4% of 5,900 active. AID 1892, 2009; in the data active means binding response below about 16% or above about 210%; inactive means in between
# MEKK2mut-MEK5 = mutant MEKK2 PB1-MEK5 binding signal retest – biochemical, single concentration, multiplex bead flow cytometry, confirmation. shares compounds with MEKK3 PB1 HTS. Alexa488-MEK5 binding to MEKK2 mutant. percent response, % at 10 µM. 2% of 5,900 active; in the data active means percent response mostly above about 71%, no sharp cut-off; inactive means mostly below about 38%;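 further: higher means compound restores mutant binding toward wildtype level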
# MEKK3-MEK5 inh = MEKK3 wild-type PB1 binding to MEK5, inhibitors, confirmation, biochemical, bead multiplex flow cytometry, single concentration, wildtype. shares compounds with MEKK3 PB1 HTS. Alexa488-MEK5 binding to MEKK3; hits give low values. binding response (% of control), % at 10 µM. 1.8% of 5,900 active. AID 1894, 2009;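 active means binding response below 72% of control, or above a set upper limit, though filed actives all read lower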;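 further: 100% = DMSO only wells and 0% = binding blocked by excess unlabeled MEK5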
# * marks the source's active call; other numbers are inactive results; ? = inconclusive; nt = no result shown; ! = not active in a repeat; [ ] = dose if it differs, or a comment.
SMILES,MEKK2wt PB1 HTS,MEKK2mut PB1 HTS,T cruzi repl,FID counter,MEKK3 PB1 HTS,HCV NS3 hel inh,MEKK2wt confirm,MEKK2mut-MEK5,MEKK3-MEK5 inh
CC(OC(=O)CNC(=O)COc1ccccc1)C(=O)N(C)Cc1ccccc1 (stereo unspecified),nt,nt,-6,nt,nt,nt,nt,nt,nt
COc1ccc(C(=O)NCC(c2cccnc2)N2CCN(c3ccc(F)cc3)CC2)cc1OC (stereo unspecified),105,2,nt,-28,97,-10,nt,nt,nt
CN(C)S(=O)(=O)NCCNC(=O)c1cc(OCC(F)(F)F)ccc1OCC(F)(F)F,100,-1,-12,-5,86,-4,nt,nt,nt
CCCc1cc(=O)oc2c3c(cc(OCC(=O)N4CCC[C@H]4C(=O)O)c12)OC(C)(C)CC3,99,0,-4,-27,100,2,nt,nt,nt
Cc1ccsc1C(=O)Nc1ccc2c(c1)OCCO2,106,0,-3,-3,138*,-3,106,3,105
COc1cccc(C(=O)NC(=S)Nc2ccc(N(C)C)cc2)c1,106,2,-6,-2,141*,11,116,9,104
O=C(NCCCN1CCc2ccccc2C1)C1CCN(c2nnc(-n3cccc3)s2)CC1,219*,55*,15,3,115,-12,186,62,113
O=C(Cn1nnc2ccccc21)OCC(=O)c1ccc(F)cc1,92,-12,nt,-7,92,-8,nt,nt,nt
O=C1CC(=O)Nc2cc(S(=O)(=O)N3CCOc4ccc(Cl)cc43)ccc2N1,103,3,-24,-14,105,-3,nt,nt,nt
COc1ccc(C[C@H]2CN3C(=NC[C@H]3Cc3ccccc3)N2CCNC(=O)c2ccc(C)c(Br)c2)cc1,154*,27*,39,nt,105,nt,176,26,105
c1ccc(C(NCCNC(c2ccccc2)c2ccccc2)c2ccccc2)cc1,142*,27*,24,8,111,-86,151,26,108
CCc1nn(CC(=O)NCCCc2ccccc2)c(=O)c2cc3cc(F)ccc3n12,98,-11,-1,-31,93,-9,nt,nt,nt
CN(C)C(CNC(=O)c1ccccc1OCc1ccc(Cl)cc1)c1ccco1 (stereo unspecified),nt,nt,-2,nt,nt,nt,nt,nt,nt
CC(C)(C)NC(=O)Nc1nnc(SCC(=O)NC2CCCCC2)s1,nt,nt,-4,nt,nt,nt,nt,nt,nt
c1cc2c(cc1C1CCCCC1)c1c3n2CCN=C3CCC1,135*,19,71*,7,83,-35,115,8,103
CC(=O)c1c(C)[nH]c(C(=O)NCc2ccco2)c1C,98,-45,-15,7,105,3,nt,nt,nt
COc1ccc(/C(N)=N/OC(=O)Cc2cccs2)cc1OC,102,0,5,-7,150*,-10,93,-1,98
C#CCOCCOCCOCCNc1nc(N2CCN(C(=O)[C@H]([C@@H](C)CC)n3cc([C@@H](N)Cc4ccc(O)cc4)nn3)CC2)nc(N2CCN(C(=O)[C@H](CCCCN)n3cc([C@@H](N)C(C)CC)nn3)CC2)n1 (stereo partly specified),176*,48,-14,43*,117,-62,137,17,103
N#C/C(=N\Nc1ccc(Cl)c(Cl)c1)C(=O)C1CC1,45*[inhibitor],-8,-13,-8,45*[inhibitor],13,94,-2,99
Cc1cccc(NC(=O)NC2CCCCCCC2)c1C,99,0,nt,-28,100,4,nt,nt,nt
Cc1c(Cl)cnc(NC(=O)COC(=O)Cc2coc3ccc4ccccc4c23)c1Cl,102,0,-3,-22,131*,22,80,-14,84
Cc1ccc(S(=O)(=O)N2CCCCC2CCNC(=O)C(=O)NCc2ccccc2)cc1 (stereo unspecified),nt,nt,19,nt,nt,nt,nt,nt,nt
S=C(Nc1cccc(Cl)c1)N(CCCN1CCCC1)Cc1cccn1Cc1ccc(Cl)cc1,262*,8,53,36,105,-69,221*,63,114
CCN(CC(=O)NC(C)(C)C)C(=O)CCl,104,0,-6,7,136*,3,99,-2,99
N#CC(C#N)=Cc1cc2ccccc2nc1N1CCOCC1,103,0,-27,-1,135*,4,102,5,104
SMILES,MEKK2wt PB1 HTS,MEKK2mut PB1 HTS,T cruzi repl,FID counter,MEKK3 PB1 HTS,HCV NS3 hel inh,MEKK2wt confirm,MEKK2mut-MEK5,MEKK3-MEK5 inh
O=C1OCC=C1NNC(=O)c1cccnc1,100,-2,-8,4,98,16,nt,nt,nt
CCOC(=O)C(=O)N1CCN(c2ccccc2OC)CC1,76,-16,-1,0,71*[inhibitor],3,102,2,100
Cc1ccc(NC(=O)C2(c3cccs3)CCOCC2)cc1C,96,-1,3,-13,69*[inhibitor],0,97,-2,98
CCOc1cc(CNCC(C)C)cc(Cl)c1OCc1ccccc1,121,2,47,22,110,-31,nt,nt,nt
Clc1ccc(/C=N/Nc2ccccn2)cc1,111,0,8,-1,128*,1,104,5,101
COc1cc(NC(=O)Cn2c(=O)n(CC3CCCO3)c(=O)c3ccccc32)cc(OC)c1 (stereo unspecified),113,0,-6,-5,138*,5,116,14,109
CC1=C(C(=O)Nc2ccccc2)C(c2ccc(Cl)cc2)n2c(s/c(=C/c3cccc(OCC(=O)O)c3)c2=O)=N1 (stereo unspecified),40*[inhibitor],-28,-16,-8,89,-11,99,-6,99
COC(=O)c1cn(-c2nc(C)c3c(n2)CCC3)nn1,77,-7,-20,-3,67,3,nt,nt,nt

# Bioassay records (PubChem)
